We go through 15 compounds from ChEMBL document CHEMBL1275269, “Cyclization of some carbothioamide derivatives containing antipyrine and triazole moieties and investigation of their antimicrobial activities” (2010).

The structures appear in SMILES notation. Active and inactive are the calls of the source. The calls are words filed in the database; no cut-off is given here.

One assay deals with Candida tropicalis. Description: Antifungal activity against Candida tropicalis ATCC 13803 after 18 hrs by agar-well diffusion method. The class given is functional. Put shortly:
(§1)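 Yeast flood-inoculated onto Sabouraud dextrose agar and dried. Five-millimetre wells were cut with a sterile cork-borer, and test substance was delivered into each well.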

The subject of assay [1] is Mycolicibacterium smegmatis. Description: Antibacterial activity against Mycobacterium smegmatis ATCC 607 after 18 hrs by agar-well diffusion method. On IZ: test concentration or dose not given here. Type of assay: functional. Put shortly:
(§2)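 Microorganisms flood-inoculated onto the surface of Mueller-Hinton agar or Sabouraud dextrose agar, then dried. 5 mm diameter wells cut into the agar with a sterile cork-borer.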
On the technique in general: A growth-free zone around the sample is the usual read-out of agar diffusion tests.

The subject of a further assay is Aspergillus niger. Briefly: Antifungal activity against Aspergillus niger RSKK 4017 after 18 hrs by agar-well diffusion method. Type of assay: functional, organism-based. Put shortly:
as §2

In the next assay the test system is Bacillus cereus. Briefly: Antibacterial activity against Bacillus cereus 702 after 18 hrs by agar-well diffusion method. On IZ: test concentration or dose not given here. The class given is functional. Put shortly: as §2
The subject of a further assay is Saccharomyces cerevisiae. Briefly: Antifungal activity against Saccharomyces cerevisiae RSKK 251 after 18 hrs by agar-well diffusion method. The class given is functional. Put shortly:
(§3)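 Organisms flood-inoculated onto the agar surface and dried. Five-millimetre wells were cut with a sterile cork-borer, and test substance was delivered into each well.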

Another assay deals with Enterococcus faecalis. Description: Antibacterial activity against Enterococcus faecalis ATCC 29212 after 18 hrs by agar-well diffusion method. On IZ: test concentration or dose not given here. Type of assay: functional. Put shortly: as §2
Assay [2] concerns Yersinia pseudotuberculosis. Briefly: Antibacterial activity against Yersinia pseudotuberculosis ATCC 911 after 18 hrs by agar-well diffusion method. Type of assay: functional. Put shortly: as §3
The next assay has as its system Escherichia coli. Description: Antibacterial activity against Escherichia coli ATCC 25922 after 18 hrs by agar-well diffusion method. On IZ: test concentration or dose not given here. The class given is functional. Put shortly: as §2
Another assay relates to Pseudomonas aeruginosa. Briefly: Antibacterial activity against Pseudomonas aeruginosa ATCC 43288 after 18 hrs by agar-well diffusion method. On IZ: test concentration or dose not given here. Type of assay: functional. In short, it runs like this: as §2
The test system of the next assay is Klebsiella aerogenes. Briefly: Antibacterial activity against Enterobacter aerogenes ATCC 13048 after 18 hrs by agar-well diffusion method. On IZ: test concentration or dose not given here. Type of assay: functional. In short, it runs like this: as §2
The next assay concerns Staphylococcus aureus. Description: Antibacterial activity against Staphylococcus aureus ATCC 25923 after 18 hrs by agar-well diffusion method. On IZ: test concentration or dose not given here. Type of assay: functional. Put shortly: as §2
The test system of a further assay is Candida albicans. Description: Antifungal activity against Candida albicans ATCC 60193 after 18 hrs by agar-well diffusion method. Type of assay: functional. In short, it runs like this: as §1

With `Cc1c(-n2c(Cc3ccc(Cl)cc3)nn(Cc3nnc(Nc4ccc(F)cc4)s3)c2=O)c(=O)n(-c2ccccc2)n1C`, the outcome with Candida tropicalis, in the assay on Aspergillus niger, in the assay with Bacillus cereus, in the assay with Saccharomyces cerevisiae, in the assay on Enterococcus faecalis and in the assay with Staphylococcus aureus was Active. The result in the assay on Candida albicans was Active. Moreover, the “inhibition zone (IZ)” value in assay [1] turned out to be 25 mm; in assay [2], 25 mm; with Escherichia coli it was 20 mm; in the assay on Pseudomonas aeruginosa it was 20 mm; with Klebsiella aerogenes, 25 mm.
Regarding `CN[C@@H]1[C@H](O[C@H]2[C@H](O[C@H]3[C@H](O)[C@@H](O)[C@H](N=C(N)N)[C@@H](O)[C@@H]3N=C(N)N)O[C@@H](C)[C@]2(O)C=O)O[C@@H](CO)[C@H](O)[C@H]1O` [STREPTOMYCIN], in [1], the “inhibition zone (IZ)” value was 35 mm.
Regarding `CC1(C)S[C@@H]2[C@H](NC(=O)[C@H](N)c3ccccc3)C(=O)N2[C@H]1C(=O)O` [AMPICILLIN], the “inhibition zone (IZ)” value came out at 15 mm with Bacillus cereus; 10 mm in the assay on Enterococcus faecalis; 18 mm in [2]; 10 mm in the assay with Escherichia coli; 18 mm in the assay with Pseudomonas aeruginosa; 10 mm in the assay with Klebsiella aerogenes. The “inhibition zone (IZ)” value in the assay on Staphylococcus aureus is 35 mm.
With `Cc1c(-n2c(Cc3ccc(Cl)cc3)nn(CC(=O)N/N=c3/scc(-c4ccc(Cl)cc4)n3-c3ccccc3)c2=O)c(=O)n(-c2ccccc2)n1C`, the result with Candida tropicalis, in the assay with Aspergillus niger, with Bacillus cereus, with Saccharomyces cerevisiae, with Enterococcus faecalis and with Pseudomonas aeruginosa was Active. Besides, the outcome in the assay with Klebsiella aerogenes, in the assay with Staphylococcus aureus and in the assay on Candida albicans was Active. For the same compound, the “inhibition zone (IZ)” value in assay [1] is reported as 10 mm; in assay [2], 12 mm; in the assay with Escherichia coli, 15 mm.
Turning to `OC(Cn1cncn1)(Cn1cncn1)c1ccc(F)cc1F` [FLUCONAZOLE], the “inhibition zone (IZ)” value in the assay on Candida tropicalis is recorded as 25 mm; with Saccharomyces cerevisiae it was over 25 mm; in the assay on Candida albicans, 25 mm.
As for `CCOC(=O)Cn1nc(Cc2ccc(Cl)cc2)n(-c2c(C)n(C)n(-c3ccccc3)c2=O)c1=O`, the outcome (with Candida tropicalis; in assay [1]; in the assay on Aspergillus niger; in the assay on Bacillus cereus; with Saccharomyces cerevisiae; with Enterococcus faecalis) was Active. Moreover, the outcome (in assay [2]; in the assay with Escherichia coli; with Pseudomonas aeruginosa; in the assay with Klebsiella aerogenes; in the assay on Staphylococcus aureus; with Candida albicans) was Active.
On to `Cc1c(-n2c(Cc3ccc(Cl)cc3)nn(CC(=O)NN)c2=O)c(=O)n(-c2ccccc2)n1C`, for which the outcome (with Candida tropicalis; in assay [1]; in the assay on Aspergillus niger; with Bacillus cereus; in the assay on Saccharomyces cerevisiae; with Enterococcus faecalis) was Active. The outcome (in assay [2]; in the assay with Escherichia coli; in the assay with Pseudomonas aeruginosa; with Klebsiella aerogenes; with Staphylococcus aureus; with Candida albicans) was Active.
`Cc1c(-n2c(Cc3ccc(Cl)cc3)nn(CC(=O)N/N=c3/scc(-c4ccc([N+](=O)[O-])cc4)n3-c3ccccc3)c2=O)c(=O)n(-c2ccccc2)n1C`: the result in the assay with Candida tropicalis, with Aspergillus niger, in the assay with Saccharomyces cerevisiae, with Klebsiella aerogenes and with Candida albicans was Active. The “inhibition zone (IZ)” value was found to be 25 mm in assay [1]; 20 mm in the assay on Bacillus cereus; 18 mm with Enterococcus faecalis; 30 mm in [2]; 15 mm with Escherichia coli; 20 mm in the assay on Pseudomonas aeruginosa. Also, the “inhibition zone (IZ)” value in the assay on Staphylococcus aureus is 30 mm.
On to `Cc1c(-n2c(Cc3ccc(Cl)cc3)nn(Cc3nnc(NCc4ccccc4)s3)c2=O)c(=O)n(-c2ccccc2)n1C`, for which the outcome in the assay with Candida tropicalis, in the assay with Aspergillus niger, in the assay with Bacillus cereus, in the assay with Saccharomyces cerevisiae, in the assay with Enterococcus faecalis and with Staphylococcus aureus was Active. The outcome in the assay with Candida albicans was Active. The “inhibition zone (IZ)” value in [1] was 25 mm; in assay [2] it was 25 mm; with Escherichia coli, 25 mm; with Pseudomonas aeruginosa, 30 mm; in the assay with Klebsiella aerogenes, 25 mm.
Take `Cc1c(-n2c(Cc3ccc(Cl)cc3)nn(Cc3nnc(Nc4ccccc4)s3)c2=O)c(=O)n(-c2ccccc2)n1C`: the result with Candida tropicalis, in the assay with Aspergillus niger, in the assay on Bacillus cereus, in the assay on Saccharomyces cerevisiae, in the assay on Enterococcus faecalis and in the assay with Staphylococcus aureus was Active. Also, in the assay on Candida albicans, the outcome was Active. In addition, the “inhibition zone (IZ)” value in assay [1] was found to be 25 mm; in assay [2], 25 mm; in the assay on Escherichia coli, 25 mm; in the assay on Pseudomonas aeruginosa, 35 mm; in the assay with Klebsiella aerogenes it was 25 mm.
Regarding `Cc1c(-n2c(Cc3ccc(Cl)cc3)nn(CC(=O)NNC(=S)Nc3ccccc3)c2=O)c(=O)n(-c2ccccc2)n1C`, the result with Candida tropicalis, in the assay with Aspergillus niger, in the assay with Saccharomyces cerevisiae, in the assay with Klebsiella aerogenes and in the assay with Candida albicans was Active. Besides, the “inhibition zone (IZ)” value in assay [1] came to 10 mm; in the assay on Bacillus cereus it was 10 mm; in the assay with Enterococcus faecalis, 8 mm; in assay [2], 8 mm; in the assay with Escherichia coli it was 10 mm; in the assay on Pseudomonas aeruginosa, 8 mm. Besides, in the assay with Staphylococcus aureus, the “inhibition zone (IZ)” value was determined as 8 mm.
`Cc1c(-n2c(Cc3ccc(Cl)cc3)n[nH]c2=O)c(=O)n(-c2ccccc2)n1C`: the outcome (in the assay with Candida tropicalis; in assay [1]; with Aspergillus niger; in the assay on Bacillus cereus; with Saccharomyces cerevisiae; in the assay on Enterococcus faecalis) was Active. Moreover, the result (in [2]; with Escherichia coli; in the assay on Pseudomonas aeruginosa; in the assay with Klebsiella aerogenes; in the assay on Staphylococcus aureus; with Candida albicans) was Active.
For `Cc1c(-n2c(Cc3ccc(Cl)cc3)nn(Cc3nnc(S)n3Cc3ccccc3)c2=O)c(=O)n(-c2ccccc2)n1C`, the outcome in the assay with Candida tropicalis, with Aspergillus niger, in the assay with Saccharomyces cerevisiae and in the assay with Candida albicans was Active. In addition, the “inhibition zone (IZ)” value is on record as 33 mm in assay [1]; 30 mm in the assay with Bacillus cereus; 28 mm in the assay on Enterococcus faecalis; 30 mm in assay [2]; 35 mm in the assay on Escherichia coli; 30 mm in the assay with Pseudomonas aeruginosa. In addition, the “inhibition zone (IZ)” value in the assay on Klebsiella aerogenes and with Staphylococcus aureus was 30 mm each time.
Turning to `Cc1c(-n2c(Cc3ccc(Cl)cc3)nn(CC(=O)NNC(=S)Nc3ccc(F)cc3)c2=O)c(=O)n(-c2ccccc2)n1C`, the result in the assay on Candida tropicalis, in the assay on Aspergillus niger, in the assay with Saccharomyces cerevisiae and in the assay on Candida albicans was Active. Moreover, the “inhibition zone (IZ)” value in [1] is 15 mm; in the assay on Bacillus cereus, 10 mm; in the assay with Enterococcus faecalis it was 8 mm; in assay [2], 10 mm; with Escherichia coli, 15 mm; with Pseudomonas aeruginosa it was 10 mm. For the same compound, the “inhibition zone (IZ)” value is 8 mm with Klebsiella aerogenes and 10 mm in the assay on Staphylococcus aureus.
Take `Cc1c(-n2c(Cc3ccc(Cl)cc3)nn(Cc3nnc(S)n3-c3ccc(F)cc3)c2=O)c(=O)n(-c2ccccc2)n1C`: the result in the assay with Candida tropicalis, with Aspergillus niger, in the assay with Saccharomyces cerevisiae and in the assay on Candida albicans was Active. The “inhibition zone (IZ)” value was determined as 30 mm in [1]; 30 mm with Bacillus cereus; 28 mm in the assay on Enterococcus faecalis; 30 mm in [2]; 35 mm in the assay with Escherichia coli; 28 mm in the assay with Pseudomonas aeruginosa. The “inhibition zone (IZ)” value in the assay on Klebsiella aerogenes and in the assay on Staphylococcus aureus was 30 mm each time.
